The values below come from PubChem BioAssay AID504413 (Broad Institute, 2011).

Results filed as inconclusive are left out. Calls of active or inactive are those of the source.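 How the source made its calls: active means in every test run, the fitted curve rises past 10% of the positive control effect within the tested doses; inconclusive means runs disagree, or a flat fit at moderate level, or poor fit; inactive means all runs inactive, including signal going the wrong way.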

Tested on in one assay: not listed separately
The assay can be described thus: caspase-3/7 activation in A1-dependent MEFs, dose response, A1 inhibitor project, cell-based, A1-2A-BIM MEF, luminescence, dry powder (AID 504413). The settings on record: MEF A1-2A-BIM cells, caspase-3/7 Glo luminescence; hits give high values. In a few lines: (§1)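 Test system: mouse embryonic fibroblasts co-expressing A1-2A-BIM, primed for A1 dependence; medium: RPMI-1640, 10% FBS; timing: 37 °C compound 3 h, room-temperature reagent 1 h; signal: Caspase-3/7 luminescence from DEVD-luciferin substrate reagent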
On to `COc1ccc(N2CCN(c3nc(NCCc4ccc(OC)c(OC)c4)nc(N4CCOCC4)n3)CC2)cc1`, for which the max activity is -3.19% (inactive). Same read-out and setting: for `Cc1ccc(Sc2c(Sc3ccc(C)cc3)c3ccccc3n(C)c2=O)cc1` the value was 0.915% (inactive); for `COc1nc2ccccc2c(Sc2ccc(C)cc2)c1[N+](=O)[O-]`, -2.09% (inactive). `O=C(COc1ccc(Cl)cc1Cl)NNc1nc(N2CCOCC2)nc(N2CCOCC2)n1`: the max activity was -3.81% (inactive). With `COc1ccc(CCNc2nc(N3CCOCC3)nc(N3CCOCC3)n2)cc1OC`, the max activity was -1.95% (inactive). As to `CCn1c(=O)c(Sc2ccc(C)cc2)c(Sc2ccc(C)cc2)c2ccccc21`, the max activity was 3.42% (inactive).

`COc1nc2ccccc2c(Cl)c1[N+](=O)[O-]`: the max activity is -3.3% (inactive). Consider `C/C(=N\Nc1nc(N2CCCCC2)nc(N2CCCCC2)n1)c1ccc(F)cc1`, for which the max activity is 0.285% (inactive).

Turning to `COCCn1c(=O)c(Sc2ccc(C)cc2)c(Sc2ccc(C)cc2)c2ccccc21`, the max activity was 4.03% (inactive). In the case of `Cc1ccc(Sc2c(Sc3ccc(C)cc3)c3ccccc3n(Cc3ccccc3)c2=O)cc1`, the max activity was 6.71% (inactive). Regarding `COc1ccc(CCNc2nc(N3CCCC3)nc(N3CCCC3)n2)cc1OC`, the max activity was 4.48% (inactive). As for `O=c1[nH]c2ccccc2c(O)c1[N+](=O)[O-]`, the max activity was 0.403% (inactive).

Consider `COc1c([N+](=O)[O-])c(=O)n(C)c2ccccc12`, for which the max activity is -4.02% (inactive).

With `Cn1c(=O)c(Sc2ccccn2)c(Sc2ccccn2)c2ccccc21`, the max activity is -0.138% (inactive).

The test system of a further assay is MEF A1-2A-BIM cells, caspase-3/7 Glo luminescence. The description is as above.
Details: not given
In short, it runs like this:
as §1
With `Cc1ccc(Sc2c([N+](=O)[O-])c(=O)n(C)c3ccccc23)cc1`, the AC10 was 7.28 µM.

On to `COCCn1c(=O)c([N+](=O)[O-])c(Cl)c2ccccc21`, for which the AC10 is 1.9 µM. Take `Cn1c(=O)c([N+](=O)[O-])c(Sc2ccccn2)c2ccccc21`: the AC10 was 3.78 µM. With `Cc1ccc(S(=O)(=O)c2c([N+](=O)[O-])c(=O)n(C)c3ccccc23)cc1`, the AC10 was 7.02 µM. With `Cn1c(=O)c([N+](=O)[O-])c(Cl)c2ccccc21`, the AC10 was 2.6 µM.
